Assay outcomes from PubChem BioAssay.
Hits are enriched below; roughly 2.9% of the tested compounds scored in any of these assays.
GalR3 antagonist: blocks the human galanin receptor 3 | HEK293 GalR3-CNG cAMP membrane potential fluorescence; galR3 body fused to GalR1 C-terminus | inhibition, % at 3 µM | actives 0.44% (n = 360,000) | AID 651719;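 active = inhibition above the screen-wide average plus 3 SD, cut at about 13% in these data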;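 note: forskolin and galanin both at EC90 stimulate the cells; cAMP rise reported by CNG channel membrane potential dye signal; 0% = forskolin plus galanin with DMSO and 100% = forskolin alone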
TAG inh: inhibitors of triacylglycerol accumulation; H9c2 cells, Nile Red lipid (TAG) fluorescence; cells loaded with 200 µM oleic acid; inhibition, % at 12.5 µM; actives 0.66% (n = 230,000); AID 651582;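 active = pattern-corrected inhibition of lipid staining of at least 50% with the nuclear-stain viability signal not falling by more than 50%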;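 note: 0% = DMSO wells and 100% = triacsin C control wells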
Calb FLC: affects C. albicans growth with fluconazole | growth inhibition, % (concentration not given with the values) | actives 0.57% (n = 300,000) | AID 1979 | C. albicans CaCi-2 + fluconazole, Alamar Blue growth, 48 h;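 active = growth inhibition above about 58% in most replicates, limit read from the data, passing the limit was not always enough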;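 note: all wells also contain fluconazole at 8 µg/ml as a sub-toxic cotreatment; 0% = median of DMSO wells and 100% = median of geldanamycin control wells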
MC4R antagonist: antagonists of human melanocortin 4 receptor (MC4R). P32245. MC4R-expressing cells, MTII-stimulated cAMP, LANCE TR-FRET. inhibition, % at 6.5 µM. actives 0.48% (n = 360,000). AID 540295;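 active = inhibition above its plate's cutoff, the mean of tested wells on that plate plus 3 SD, cut at about 29% in these data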;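 note: 0% = Melanotan II alone and 100% = Melanotan II plus saturating MCL0020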
Target sequence (P32245 whole entry, looked up): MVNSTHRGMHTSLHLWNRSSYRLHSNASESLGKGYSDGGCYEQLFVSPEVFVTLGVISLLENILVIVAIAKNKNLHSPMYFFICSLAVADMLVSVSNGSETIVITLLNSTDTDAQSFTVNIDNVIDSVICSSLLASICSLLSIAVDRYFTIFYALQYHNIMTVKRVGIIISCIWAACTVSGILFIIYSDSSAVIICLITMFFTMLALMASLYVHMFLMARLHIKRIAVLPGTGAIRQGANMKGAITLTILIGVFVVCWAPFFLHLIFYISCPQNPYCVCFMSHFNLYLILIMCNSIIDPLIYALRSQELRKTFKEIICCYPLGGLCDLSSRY
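Assay system: U2OS cells stably expressing human melanocortin 4 receptor (MC4R) / Dosing: 6.5 µM / Timing: compound 30 min, challenge 1 h, detection 1 h / Measured by: Eu-cAMP/anti-cAMP TR-FRET, emission 671 nm / Replicates: singlicate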
Efflux pump inh: inhibitors of Candida antifungal efflux pumps expressed in yeast; actives 0.44% (n = 330,000); S. cerevisiae Candida pump triplex, Nile Red efflux; inhibition, % at 10 µM;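 active = plate passing quality check with inhibition over a set limit, or well fluorescence over plate mean plus 4 SD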;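 note: Nile Red retained in pooled yeast measured as flow cytometry median fluorescence; 0% = buffer negative control and 100% = Enniatin B positive control; higher means more Nile Red kept so more efflux inhibition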
MC4R ag barr: human MC4R agonism via beta-arrestin; P32245; U2OS MC4R beta-arrestin complementation, luminescence; percent of melanotan II response, DMSO zero; activation, % at 8.9 µM; actives 0.98% (n = 360,000); AID 540308;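 active = activation above a per-plate cutoff, the mean activation of sample wells on that plate plus 3 SD, cut at about 8% in these data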
* hit, by the source's call; x = no result shown.

SMILES | GalR3 antagonist | TAG inh | Calb FLC | MC4R antagonist | Efflux pump inh | MC4R ag barr
O=C(CS(=O)(=O)Nc1ccc(F)cc1Cl)Nc1ccc(F)cc1Cl | -8.1 | x | 78.8* | 7.7 | 0.0 | -1.3
O=C(CC(=O)c1cccc([N+](=O)[O-])c1)Nc1ccccc1Cl | -3.1 | 6.5 | 103.1* | 2.0 | 0.0 | -0.3
CCN(CC)C(=O)Oc1c(Cl)cc(Cl)c2cccnc12 | -3.3 | 10.2 | 11.5 | 14.8 | 0.0 | -0.1
COc1ccc(NC(=O)C2(C)CCN2Cc2cccc(OC)c2OC)cc1OC (configuration not stated) | -7.5 | 0.1 | x | -1.8 | x | 0.1
O=c1[nH]nc(Cc2ccc(-c3ccccc3Cl)o2)c2ccccc12 | -3.4 | 10.1 | 1.9 | -2.1 | 0.1 | 8.9*
Cc1cccc(Sc2nc(-c3ccccc3)ncc2C(=O)O)c1 | -6.4 | 3.0 | 108.7* | 19.3 | -0.4 | -1.5
O=C(N[C@H](C(=O)N1CCC[C@H]1C(=O)NCc1ccccc1)c1ccccc1)c1ccc(Cl)c(Cl)c1 | -9.7 | x | x | x | x | x
CCOC(=O)C1CCN(Cc2ccc(O)c3ncccc23)CC1 | 0.4 | 59.8 | 111.9* | -1.9 | -0.1 | -1.8
Nc1ccn(C2CSC(CO)O2)c(=O)n1 (configuration not stated) | -7.8 | x | x | x | x | x
COc1cccc(/C=C/C(=O)OCC(=O)c2ccc3c(c2)NC(=O)CO3)c1 | -5.2 | -6.6 | x | 11.3 | 0.0 | 8.5*
CCC1=NN(C(=O)c2ccc(Cl)cc2)C(O)(c2ccccc2)C1 (configuration not stated) | -7.1 | x | -52.3 | 1.0 | 0.1 | -0.8
CCOC(=O)CNC(c1ccccc1)c1cc(Br)ccc1NC(=O)CCN1CCOCC1 (configuration not stated) | -0.8 | x | 110.5* | 2.5 | 0.0 | -2.5
CCOC(=O)CCC(=O)N(CCN(C(=O)CCC(=O)OCC)c1ccccc1)c1ccccc1 | -0.6 | x | -2.4 | 2.9 | 0.0 | -1.2
O=C(O)c1ccc(Cn2c(SCc3cc(=O)n4cc(Br)ccc4n3)nc3ccsc3c2=O)cc1 | -6.4 | x | 111.7* | x | 0.1 | x
COc1ccc2[nH]c3c(=O)n(/N=C/[C@H]4C(C)C=C(C)CC4C)c(=O)[nH]c3c2c1 (some centres not stated) | -5.7 | x | 11.7 | 20.3 | 0.4 | 8.3*
COc1ccccc1C(CCNCc1ccccc1)c1ccc(OC(C)C)cc1 (configuration not stated) | -14.7 | x | -1.5 | 10.7 | 0.2 | 9.0*
COc1ccc(C(C(=O)Nc2ccc3c(c2)OCCO3)n2c(=O)c(-c3ccco3)nc3ccccc32)cc1 (configuration not stated) | -5.6 | x | x | x | x | x
C=C1C(=O)c2sccc2C(c2ccc(OC)c(OC)c2)C1COC(C)=O (configuration not stated) | 28.2* | 118.4 | x | -10.8 | x | 0.7
S=c1[nH]c2cc(Cl)c3cccnc3c2o1 | -11.9 | -10.2 | 78.7* | 23.3 | 0.2 | 1.6
CC1(C)N=C(c2ccccc2)C(c2ccccc2)=N1 | -7.6 | 4.5 | x | -4.7 | x | -2.4
Oc1ccc(Cl)cc1C1=Nc2ccccc2N=C(c2ccco2)C1 | -7.9 | x | -0.7 | 6.0 | -0.3 | 9.0*
CCOC(=O)[C@]12CCCC=C1N(Cc1ccc3c(c1)OCO3)C(=O)[C@H](CC(=O)NCc1ccc(C)o1)C2 | -6.2 | x | x | x | x | x
O=C(NNC(=S)Nc1ccc(F)c(Cl)c1)c1ccccc1Br | -11.0 | 1.4 | 106.8* | 1.3 | -0.1 | -4.9
COc1cc(/C=N\NC(=O)c2ccc(Cn3nc([N+](=O)[O-])c(Cl)c3C)o2)ccc1O | -1.8 | 2.0 | -7.7 | 11.4 | -0.3 | -1.8
OCC1OC(n2cnc3c(NCc4ccco4)ncnc32)C(O)C1O (configuration not stated) | 86.3* | 84.9 | x | 17.5 | x | -2.4
Oc1c(Br)cc(Br)cc1CNc1cccc2cccnc12 | -10.9 | 7.7 | 81.0* | 19.0 | 0.6 | 0.9
CC(C)(C)NC(=O)c1oc2ccccc2c1COc1ccccc1 | -5.7 | x | 2.2 | 9.7 | 0.1 | 2.1
CCNC(=O)N1CCN(c2ccc(N3CCN(Cc4ccccc4)[C@H](C)C3)c(C)c2)[C@H](C)C1 | -4.3 | x | x | x | x | x
CC1(C(=O)NS(=O)(=O)c2cccc(F)c2)CCN1C(=O)Cc1cccs1 (configuration not stated) | -2.1 | 3.1 | x | -4.5 | x | -1.2
